According to ChEMBL document CHEMBL6127150, “Discovery of PARP1-Sparing Inhibitors for Protein ADP-Ribosylation” (ACS Med Chem Lett, 2024):
Calls of active or inactive are those of the source. The rule behind the calls is not given here.

Assays:
[1] = target: Poly [ADP-ribose] polymerase 1 (Homo sapiens) (UniProt P09874); test: Inhibition of human full-length PARP1 expressed in bacterial expression system assessed as reduction in enzyme mediated autoPARylation at 100 uM using NAD+ as substrate preincubated for 30 mins followed by substrate addition and measured after 2 hrs by immunoblot analysis; settings: time 2.5 hrs
Outline: (§1)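 Full-length human PARP1 or PARP2, expressed recombinantly in and purified from bacteria, auto-PARylated without or with 100 μM compound. Read-out was immunoblot with an anti-PAR antibody. Loading control was anti-His₆ for PARP1 and anti-PARP2 antibody for PARP2. Signal was quantified by densitometry normalized to the loading control, with significance testing.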

[2] = target: T1, Poly [ADP-ribose] polymerase 2 (Homo sapiens, UniProt Q9UGN5); test: Inhibition of human full-length PARP2 expressed in bacterial expression system assessed as reduction in enzyme mediated autoPARylation at 100 uM using NAD+ as substrate preincubated for 30 mins followed by substrate addition and measured after 2 hrs by immunoblot analysis; settings: time 2.5 hrs; outline: as §1
[3] = target: T2, Poly [ADP-ribose] polymerase tankyrase-1 (Homo sapiens) (UniProt O95271); test: Inhibition of human PARP5a catalytic domain expressed in bacterial expression system assessed as reduction in enzyme mediated autoPARylation at 100 uM using NAD+ as substrate measured after 2 hrs by immunoblot analysis
T2 sequence (whole entry): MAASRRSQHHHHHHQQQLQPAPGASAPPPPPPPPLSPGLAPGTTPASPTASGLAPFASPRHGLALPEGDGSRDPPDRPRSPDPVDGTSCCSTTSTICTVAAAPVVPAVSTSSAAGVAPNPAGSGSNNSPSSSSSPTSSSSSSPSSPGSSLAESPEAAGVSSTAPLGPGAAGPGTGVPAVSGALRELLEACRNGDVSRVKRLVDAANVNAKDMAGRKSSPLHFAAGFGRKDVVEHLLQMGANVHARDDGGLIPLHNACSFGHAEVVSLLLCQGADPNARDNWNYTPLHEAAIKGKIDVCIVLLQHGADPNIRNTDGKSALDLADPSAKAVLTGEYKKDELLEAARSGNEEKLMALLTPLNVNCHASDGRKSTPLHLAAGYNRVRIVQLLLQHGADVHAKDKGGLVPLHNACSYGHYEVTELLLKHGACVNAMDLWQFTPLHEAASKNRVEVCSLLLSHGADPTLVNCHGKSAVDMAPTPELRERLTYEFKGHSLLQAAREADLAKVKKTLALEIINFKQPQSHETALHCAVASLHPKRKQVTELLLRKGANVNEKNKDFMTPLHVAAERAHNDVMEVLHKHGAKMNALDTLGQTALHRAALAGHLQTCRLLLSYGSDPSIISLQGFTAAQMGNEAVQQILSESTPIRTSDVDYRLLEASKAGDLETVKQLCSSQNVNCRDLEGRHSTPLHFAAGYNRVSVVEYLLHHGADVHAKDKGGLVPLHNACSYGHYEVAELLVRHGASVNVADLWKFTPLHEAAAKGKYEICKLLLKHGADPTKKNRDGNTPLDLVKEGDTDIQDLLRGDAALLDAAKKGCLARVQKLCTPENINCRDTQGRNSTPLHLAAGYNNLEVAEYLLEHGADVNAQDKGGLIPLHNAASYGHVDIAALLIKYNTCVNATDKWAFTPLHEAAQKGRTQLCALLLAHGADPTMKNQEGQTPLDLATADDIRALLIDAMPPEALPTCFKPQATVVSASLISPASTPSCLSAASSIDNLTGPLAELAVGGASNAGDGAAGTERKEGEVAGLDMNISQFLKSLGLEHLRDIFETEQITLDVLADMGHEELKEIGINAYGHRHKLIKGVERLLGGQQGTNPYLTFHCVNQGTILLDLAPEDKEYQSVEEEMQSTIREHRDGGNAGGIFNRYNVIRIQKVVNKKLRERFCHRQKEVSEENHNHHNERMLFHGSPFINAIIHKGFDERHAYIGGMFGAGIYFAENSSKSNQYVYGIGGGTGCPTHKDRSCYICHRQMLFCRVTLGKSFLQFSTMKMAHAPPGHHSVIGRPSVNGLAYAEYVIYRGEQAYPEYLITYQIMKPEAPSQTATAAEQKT
Outline: (§2)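 Catalytic domains of human PARP5a (PARylation) and PARP10 (MARylation), bacterially expressed and purified, were auto-ADP-ribosylated with NAD⁺ without or with 100 μM compound. Detection was by immunoblot using the AF1521 macrodomain pan-ADPr binding reagent, with anti-His₆ loading control. Densitometry was normalized to the loading control.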

[4] = target: T3, Protein mono-ADP-ribosyltransferase PARP10 (Homo sapiens) (UniProt Q53GL7); test: Inhibition of human PARP10 catalytic domain expressed in bacterial expression system assessed as reduction in enzyme mediated autoPARylation at 100 uM using NAD+ as substrate measured after 2 hrs by immunoblot analysis; outline: as §2
T3 sequence (whole entry): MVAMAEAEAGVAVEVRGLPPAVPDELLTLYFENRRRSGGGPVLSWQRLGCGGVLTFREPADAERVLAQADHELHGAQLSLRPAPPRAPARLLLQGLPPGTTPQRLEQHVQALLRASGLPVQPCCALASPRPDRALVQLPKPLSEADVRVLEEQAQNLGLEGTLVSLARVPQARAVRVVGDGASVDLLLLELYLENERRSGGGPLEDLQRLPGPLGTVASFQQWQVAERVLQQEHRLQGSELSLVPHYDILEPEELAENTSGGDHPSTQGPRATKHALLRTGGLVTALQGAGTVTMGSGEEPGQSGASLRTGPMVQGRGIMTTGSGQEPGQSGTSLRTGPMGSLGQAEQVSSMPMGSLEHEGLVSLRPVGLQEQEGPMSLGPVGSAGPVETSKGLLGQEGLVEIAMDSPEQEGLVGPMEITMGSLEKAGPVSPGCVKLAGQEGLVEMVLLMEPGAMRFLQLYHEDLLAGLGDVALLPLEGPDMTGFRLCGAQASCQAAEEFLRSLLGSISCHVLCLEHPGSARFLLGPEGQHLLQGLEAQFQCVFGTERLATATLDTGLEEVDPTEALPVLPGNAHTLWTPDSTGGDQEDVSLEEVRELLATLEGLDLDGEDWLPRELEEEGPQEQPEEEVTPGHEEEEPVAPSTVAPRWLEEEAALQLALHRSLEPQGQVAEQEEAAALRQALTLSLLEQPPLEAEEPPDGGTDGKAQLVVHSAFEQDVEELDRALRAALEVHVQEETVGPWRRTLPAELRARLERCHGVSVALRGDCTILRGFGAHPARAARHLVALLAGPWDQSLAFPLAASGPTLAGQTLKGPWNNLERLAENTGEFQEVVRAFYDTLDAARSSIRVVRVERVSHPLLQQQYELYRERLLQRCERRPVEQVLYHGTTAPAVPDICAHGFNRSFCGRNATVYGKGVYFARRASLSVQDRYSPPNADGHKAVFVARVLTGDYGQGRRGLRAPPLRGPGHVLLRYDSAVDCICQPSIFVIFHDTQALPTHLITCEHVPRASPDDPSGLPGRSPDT

[5] = test system: HAP1; test: Inhibition of PARP in human HAP1 cell lysates assessed as reduction in protein ADP-ribosylation at 100 uM using NAD+ as substrate measured after 2 hrs by immunoblot analysis; type: subcellular
Outline: (§3)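 HAP1 or HAP1/PARP1-KO cell lysates were ADP-ribosylated without or with 100 μM compound. Protein ADP-ribosylation was detected by immunoblot with the AF1521 macrodomain pan-ADPr binding reagent, with anti-GAPDH as loading control. Densitometric signal was normalized to loading control and tested for significance.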

[6] = test system: HAP1; test: Inhibition of PARP in human HAP1 PARP1-KO cell lysates assessed as reduction in protein ADP-ribosylation at 100 uM using NAD+ as substrate measured after 2 hrs by immunoblot analysis; type: subcellular; outline: as §3
[7] = target: T4, Protein mono-ADP-ribosyltransferase PARP10 (Homo sapiens, UniProt Q53GL7); test: Inhibition of human PARP10 catalytic domain expressed in bacterial expression system assessed as reduction in enzyme mediated autoPARylation using NAD+ as substrate measured after 2 hrs by immunoblot analysis
T4 sequence (Q53GL7 whole entry): T3 sequence (whole entry)

[8] = target: T1, Poly [ADP-ribose] polymerase 2; test: Inhibition of human full-length PARP2 expressed in bacterial expression system assessed as reduction in enzyme mediated autoPARylation using NAD+ as substrate preincubated for 30 mins followed by substrate addition and measured after 2 hrs by immunoblot analysis

Chain of Poly [ADP-ribose] polymerase 1 (Homo sapiens) (P09874 whole entry): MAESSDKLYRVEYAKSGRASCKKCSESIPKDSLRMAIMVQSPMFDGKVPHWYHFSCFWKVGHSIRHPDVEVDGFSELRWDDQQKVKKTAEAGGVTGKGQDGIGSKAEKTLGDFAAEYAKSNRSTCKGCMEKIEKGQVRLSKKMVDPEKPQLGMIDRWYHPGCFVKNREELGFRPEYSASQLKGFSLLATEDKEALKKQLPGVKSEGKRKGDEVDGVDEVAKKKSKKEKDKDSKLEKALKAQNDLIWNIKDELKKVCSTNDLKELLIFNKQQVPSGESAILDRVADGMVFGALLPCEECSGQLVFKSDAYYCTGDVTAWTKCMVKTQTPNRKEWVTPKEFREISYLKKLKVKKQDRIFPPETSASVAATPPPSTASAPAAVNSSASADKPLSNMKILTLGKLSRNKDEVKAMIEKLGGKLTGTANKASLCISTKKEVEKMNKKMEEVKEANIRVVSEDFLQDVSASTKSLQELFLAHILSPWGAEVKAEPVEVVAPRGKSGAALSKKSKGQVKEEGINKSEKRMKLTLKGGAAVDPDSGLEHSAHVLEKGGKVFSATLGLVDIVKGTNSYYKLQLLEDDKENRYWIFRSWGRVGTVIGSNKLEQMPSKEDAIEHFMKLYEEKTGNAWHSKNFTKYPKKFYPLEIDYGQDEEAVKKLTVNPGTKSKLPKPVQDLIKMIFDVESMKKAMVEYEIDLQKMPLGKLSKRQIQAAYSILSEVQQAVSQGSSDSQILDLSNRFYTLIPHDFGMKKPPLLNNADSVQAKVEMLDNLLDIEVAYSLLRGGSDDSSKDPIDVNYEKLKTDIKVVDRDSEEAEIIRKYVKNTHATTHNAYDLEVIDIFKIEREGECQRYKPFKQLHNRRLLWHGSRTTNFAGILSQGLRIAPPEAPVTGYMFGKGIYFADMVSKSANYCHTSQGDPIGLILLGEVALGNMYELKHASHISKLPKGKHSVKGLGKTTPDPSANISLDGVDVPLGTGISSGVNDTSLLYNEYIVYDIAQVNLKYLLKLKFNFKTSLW
T1 sequence (Q9UGN5 whole entry, the tested form may be a part): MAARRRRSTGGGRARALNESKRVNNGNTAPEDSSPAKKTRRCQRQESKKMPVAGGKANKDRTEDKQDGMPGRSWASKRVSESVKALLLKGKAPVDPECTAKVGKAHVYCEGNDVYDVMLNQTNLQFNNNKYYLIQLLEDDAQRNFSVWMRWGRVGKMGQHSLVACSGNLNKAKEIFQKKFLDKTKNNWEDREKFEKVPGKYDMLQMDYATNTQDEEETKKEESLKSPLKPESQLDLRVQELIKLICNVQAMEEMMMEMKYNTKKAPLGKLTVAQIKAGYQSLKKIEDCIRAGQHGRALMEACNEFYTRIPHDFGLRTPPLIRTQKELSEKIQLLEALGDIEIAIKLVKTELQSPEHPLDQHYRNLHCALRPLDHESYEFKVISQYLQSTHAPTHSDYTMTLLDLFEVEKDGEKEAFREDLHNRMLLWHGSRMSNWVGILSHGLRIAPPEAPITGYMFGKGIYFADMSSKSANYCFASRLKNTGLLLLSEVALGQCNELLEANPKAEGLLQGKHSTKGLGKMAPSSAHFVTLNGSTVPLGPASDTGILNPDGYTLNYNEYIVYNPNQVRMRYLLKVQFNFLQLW

SMILES | inhibition [1] | inhibition [2] | inhibition [3] | inhibition [4] | inhibition [5] | inhibition [6] | IC50 [7] [µM] | IC50 [8] [µM]
CC(=O)c1cccc(C(=O)Nc2ccccc2C(N)=O)c1 | inactive |  |  |  |  |  |  | 
CC(=O)c1cccc(CCOc2ccccc2C(N)=O)c1 | inactive | Active | Active | Active | Active | Active | 48.3 | 59.7
O=C(c1cc(Cc2n[nH]c(=O)c3ccccc23)ccc1F)N1CCN(C(=O)C2CC2)CC1 |  |  |  |  | Active | Active |  | 
CC(=O)c1cccc(CNc2ccccc2C(N)=O)c1 | inactive |  |  |  |  |  |  | 
CC(=O)c1cccc(CCCOc2ccccc2C(N)=O)c1 |  | Active |  |  |  |  |  | 
CC(=O)c1cccc([C@H](C)Oc2ccccc2C(N)=O)c1 |  | Active |  |  |  |  |  | 
CC(=O)c1cccc([C@@H](C)Oc2ccccc2C(N)=O)c1 |  | Active |  |  |  |  |  | 
CC(=O)c1cccc(CCOc2ccc(F)cc2C(N)=O)c1 | inactive | Active | Active | Active | Active | Active | 36.9 | 51.5
CC(=O)c1cc(COc2ccccc2C(N)=O)ccc1F | inactive | Active | Active | Active | Active | Active | 39.4 | 50.1
CC(=O)c1cccc(COc2ccccc2C(N)=O)c1 | inactive | Active | Active | Active | Active | Active | 15.3 | 102
